Experimental data taken from ChEMBL document CHEMBL1152452, “Modifications incorporated in CpG motifs of oligodeoxynucleotides lead to antagonist activity of toll-like receptors 7 and 9” (2009).
Active and inactive are the calls of the source.

Legend:
Mus musculus [1] = test: Immunostimulatory activity in C57BL/6 mouse assessed as inhibition of 5'-CTATCTGACGTTCTCTGT-3'-induced IL12 production in serum at 10 mg/kg, sc administered 24 hrs prior to 5'-CTATCTGACGTTCTCTGT-3' challenge measured after 2 hrs by sandwich ELISA; assay type: functional; conditions: C57BL/6, sc, route subcutaneous
In short: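 C57BL/6 mice received 10 mg/kg ODN sc in the right flank. The TLR9 agonist ODN was then given at 0.5 mg/kg sc in the left flank 24, 48 or 72 h later. Serum IL-12 was measured by ELISA 2 h after challenge. Naive serum served as reference. Representative of three experiments.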

Mus musculus [2] = test: Immunostimulatory activity in C57BL/6 mouse assessed as inhibition of 0.25 mg/kg 5'-CTATCTGACGTTCTCTGT-3'-induced IL12 production in serum at 10 mg/kg, sc administered 24 hrs prior to 5'-CTATCTGACGTTCTCTGT-3' challenge measured after 2 hrs by sandwich ELISA; assay type: functional
In short: (§1)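 C57BL/6 mice received 10 mg/kg ODN sc in the right flank. After 24 h, the CpG TLR9 agonist ODN was given sc in the left flank at 0.25, 0.5 or 1 mg/kg. Serum IL-12 was measured by ELISA 2 h after challenge. Naive mice served as reference. Representative of two experiments.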

Mus musculus [3] = test: Immunostimulatory activity in C57BL/6 mouse assessed as inhibition of 1 mg/kg 5'-CTATCTGACGTTCTCTGT-3'-induced IL12 production in serum at 10 mg/kg, sc administered 24 hrs prior to 5'-CTATCTGACGTTCTCTGT-3' challenge measured after 2 hrs by sandwich ELISA; assay type: functional; in short: as §1
Mus musculus [4] = test: Immunostimulatory activity in C57BL/6 mouse assessed as inhibition of 5'-CTATCTGACGTTCTCTGT-3'-induced KC production in serum at 5 mg/kg, sc administered 24 hrs prior to 5'-CTATCTGACGTTCTCTGT-3' challenge measured after 2 hrs by Luminex multiplex assay; assay type: functional; conditions: C57BL/6, sc, route subcutaneous
Mus musculus [5] = test: Immunostimulatory activity in C57BL/6 mouse assessed as inhibition of 5'-CTATCTGACGTTCTCTGT-3'-induced MCP1 production in serum at 5 mg/kg, sc administered 24 hrs prior to 5'-CTATCTGACGTTCTCTGT-3' challenge measured after 2 hrs by Luminex multiplex assay; assay type: functional; conditions: C57BL/6, sc, route subcutaneous
Mus musculus [6] = test: Immunostimulatory activity in C57BL/6 mouse assessed as inhibition of 5'-CTATCTGACGTTCTCTGT-3'-induced MIP1a production in serum at 5 mg/kg, sc administered 24 hrs prior to 5'-CTATCTGACGTTCTCTGT-3' challenge measured after 2 hrs by Luminex multiplex assay; assay type: functional; conditions: C57BL/6, sc, route subcutaneous
Mus musculus [7] = test: Immunostimulatory activity in C57BL/6 mouse assessed as inhibition of TLR7 agonist-induced IP10 production in serum at 5 mg/kg, sc administered 24 hrs prior to TLR7 agonist challenge measured after 2 hrs by Luminex multiplex assay; assay type: functional; conditions: C57BL/6, sc, route subcutaneous
Mus musculus [8] = test: Immunostimulatory activity in C57BL/6 mouse assessed as inhibition of LPS-induced KC production in serum at 10 mg/kg, sc administered 24 hrs prior to LPS challenge measured after 2 hrs by Luminex multiplex assay
Mus musculus [9] = test: Immunostimulatory activity in C57BL/6 mouse assessed as inhibition of LPS-induced MIG production in serum at 10 mg/kg, sc administered 24 hrs prior to LPS challenge measured after 2 hrs by Luminex multiplex assay
Mus musculus [10] = test: Immunostimulatory activity in C57BL/6 mouse assessed as inhibition of LPS-induced IP10 production in serum at 10 mg/kg, sc administered 24 hrs prior to LPS challenge measured after 2 hrs by Luminex multiplex assay
Mus musculus [11] = test: Immunostimulatory activity in C57BL/6 mouse assessed as inhibition of LPS-induced MCP1 production in serum at 10 mg/kg, sc administered 24 hrs prior to LPS challenge measured after 2 hrs by Luminex multiplex assay
Mus musculus [12] = test: Immunostimulatory activity in C57BL/6 mouse assessed as inhibition of LPS-induced MIP1a production in serum at 10 mg/kg, sc administered 24 hrs prior to LPS challenge measured after 2 hrs by Luminex multiplex assay
Mus musculus [13] = test: Immunostimulatory activity in C57BL/6 mouse assessed as inhibition of LPS-induced TNFalpha production in serum at 10 mg/kg, sc administered 24 hrs prior to LPS challenge measured after 2 hrs by Luminex multiplex assay
Mus musculus [14] = test: Immunostimulatory activity in C57BL/6 mouse assessed as inhibition of TLR3 agonist-induced KC production in serum at 10 mg/kg, sc administered 24 hrs prior to TLR3 agonist challenge measured after 2 hrs by Luminex multiplex assay
Mus musculus [15] = test: Immunostimulatory activity in C57BL/6 mouse assessed as inhibition of TLR3 agonist-induced IL6 production in serum at 10 mg/kg, sc administered 24 hrs prior to TLR3 agonist challenge measured after 2 hrs by Luminex multiplex assay
Mus musculus [16] = test: Immunostimulatory activity in C57BL/6 mouse assessed as inhibition of TLR3 agonist-induced IL10 production in serum at 10 mg/kg, sc administered 24 hrs prior to TLR3 agonist challenge measured after 2 hrs by Luminex multiplex assay
Mus musculus [17] = test: Immunostimulatory activity in C57BL/6 mouse assessed as inhibition of TLR3 agonist-induced IP10 production in serum at 10 mg/kg, sc administered 24 hrs prior to TLR3 agonist challenge measured after 2 hrs by Luminex multiplex assay
Mus musculus [18] = test: Immunostimulatory activity in C57BL/6 mouse assessed as inhibition of TLR3 agonist-induced MIP1a production in serum at 10 mg/kg, sc administered 24 hrs prior to TLR3 agonist challenge measured after 2 hrs by Luminex multiplex assay

COC1[C@H](n2cnc3c(=O)[nH]c(N)nc32)O[C@H](COP(=O)(S)O[C@H]2C[C@H](n3cc(C)c(N)nc3=O)O[C@@H]2COP(=O)(S)O[C@H]2C[C@H](n3cnc4c(N)ncnc43)O[C@@H]2COP(=O)(S)O[C@H]2C[C@H](n3cnc4c(=O)[nH]c(N)nc43)O[C@@H]2COP(=O)(S)O[C@H]2C[C@H](n3cc(C)c(=O)[nH]c3=O)O[C@@H]2COP(=O)(S)O[C@H]2C[C@H](n3ccc(N)nc3=O)O[C@@H]2COP(=O)(S)O[C@H]2C[C@H](n3cc(C)c(=O)[nH]c3=O)O[C@@H]2COP(=O)(S)O[C@H]2C[C@H](n3cnc4c(N)ncnc43)O[C@@H]2COP(=O)(S)O[C@H]2C[C@H](n3cc(C)c(=O)[nH]c3=O)O[C@@H]2COP(=O)(S)O[C@H]2C[C@H](n3ccc(N)nc3=O)O[C@@H]2CO)[C@H]1OP(=O)(S)OC[C@H]1O[C@@H](n2cc(C)c(=O)[nH]c2=O)C[C@@H]1OP(=O)(S)OC[C@H]1O[C@@H](n2cc(C)c(=O)[nH]c2=O)C[C@@H]1OP(=O)(S)OC[C@H]1O[C@@H](n2ccc(N)nc2=O)C[C@@H]1OP(=O)(S)OC[C@H]1O[C@@H](n2cc(C)c(=O)[nH]c2=O)C[C@@H]1OP(=O)(S)OC[C@H]1O[C@@H](n2ccc(N)nc2=O)C[C@@H]1OP(=O)(S)OC[C@H]1O[C@@H](n2cc(C)c(=O)[nH]c2=O)C[C@@H]1OP(=O)(S)OC[C@H]1O[C@@H](n2cnc3c(=O)[nH]c(N)nc32)C[C@@H]1OP(=O)(S)OC[C@H]1O[C@@H](n2cc(C)c(=O)[nH]c2=O)C[C@@H]1O (stereo partly drawn)
81%: inhibition in vivo at 10 mg/kg (Mus musculus [1])
85%: inhibition (INH) (Mus musculus [2])
inactive: Activity (Mus musculus [8]) | Activity (Mus musculus [9]) | Activity (Mus musculus [10]) | Activity (Mus musculus [11]) | Activity (Mus musculus [12]) | Activity (Mus musculus [13]) | Activity (Mus musculus [14]) | Activity (Mus musculus [15]) | Activity (Mus musculus [16]) | Activity (Mus musculus [17]) | Activity (Mus musculus [18])
50%: inhibition in vivo at 5 mg/kg (Mus musculus [4]) | inhibition in vivo at 5 mg/kg (Mus musculus [5]) | inhibition in vivo at 5 mg/kg (Mus musculus [6]) | inhibition in vivo at 5 mg/kg (Mus musculus [7])
46%: inhibition (INH) (Mus musculus [3])
